Experimental data reported in ChEMBL document CHEMBL4387722.

Columns and labels:
[1] = tested on: Mycobacterium tuberculosis; experiment: Antitubercular activity against Mycobacterium tuberculosis H37Rv after 5 days at 200 uM relative to control; assay type: functional; settings: 120 h
How it was run: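 M. tuberculosis grown in liquid culture with compound at a fixed 200 μM for 5 days. Growth inhibition expressed as percent of control.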

[2] = biological target: T1, Phosphotyrosine protein phosphatase (Mycobacterium tuberculosis, UniProt A0A045ISB3); experiment: Inhibition of Mycobacterium tuberculosis His-tagged PtpB expressed in Escherichia coli Rosetta 2 (DE3) using pNPP as substrate after 30 mins by spectrophotometric method
T1 sequence (A0A045ISB3 whole entry): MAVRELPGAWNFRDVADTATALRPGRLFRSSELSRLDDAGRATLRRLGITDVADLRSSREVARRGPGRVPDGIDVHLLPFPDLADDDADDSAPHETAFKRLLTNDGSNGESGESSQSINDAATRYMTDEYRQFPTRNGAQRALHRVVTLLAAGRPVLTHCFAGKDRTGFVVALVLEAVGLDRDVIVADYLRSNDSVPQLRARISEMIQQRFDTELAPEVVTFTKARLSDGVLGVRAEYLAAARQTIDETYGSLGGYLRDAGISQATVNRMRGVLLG

[3] = biological target: T2, Tyrosine-protein phosphatase non-receptor type 1 (Homo sapiens, UniProt P18031); experiment: Inhibition of human PTPN1 expressed in Escherichia coli Rosetta 2 (DE3) using pNPP as substrate after 45 mins by spectrophotometric method
T2 sequence (P18031 whole entry): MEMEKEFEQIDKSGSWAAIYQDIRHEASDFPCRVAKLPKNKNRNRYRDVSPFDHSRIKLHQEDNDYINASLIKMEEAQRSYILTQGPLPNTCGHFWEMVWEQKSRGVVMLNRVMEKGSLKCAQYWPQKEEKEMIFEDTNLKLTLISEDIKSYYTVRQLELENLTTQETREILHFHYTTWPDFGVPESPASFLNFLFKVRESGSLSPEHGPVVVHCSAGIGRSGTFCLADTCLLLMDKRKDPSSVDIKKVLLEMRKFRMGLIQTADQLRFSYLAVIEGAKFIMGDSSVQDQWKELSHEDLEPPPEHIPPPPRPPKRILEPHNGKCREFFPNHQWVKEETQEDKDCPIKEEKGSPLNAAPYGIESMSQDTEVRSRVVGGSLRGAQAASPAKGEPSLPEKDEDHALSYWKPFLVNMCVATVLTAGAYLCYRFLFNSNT

[4] = biological target: T3, Tyrosine-protein phosphatase non-receptor type 5 (Homo sapiens, UniProt P54829); experiment: Inhibition of human PTPN5 expressed in Escherichia coli Rosetta 2 (DE3) using pNPP as substrate after 45 mins by spectrophotometric method
T3 sequence (P54829 whole entry): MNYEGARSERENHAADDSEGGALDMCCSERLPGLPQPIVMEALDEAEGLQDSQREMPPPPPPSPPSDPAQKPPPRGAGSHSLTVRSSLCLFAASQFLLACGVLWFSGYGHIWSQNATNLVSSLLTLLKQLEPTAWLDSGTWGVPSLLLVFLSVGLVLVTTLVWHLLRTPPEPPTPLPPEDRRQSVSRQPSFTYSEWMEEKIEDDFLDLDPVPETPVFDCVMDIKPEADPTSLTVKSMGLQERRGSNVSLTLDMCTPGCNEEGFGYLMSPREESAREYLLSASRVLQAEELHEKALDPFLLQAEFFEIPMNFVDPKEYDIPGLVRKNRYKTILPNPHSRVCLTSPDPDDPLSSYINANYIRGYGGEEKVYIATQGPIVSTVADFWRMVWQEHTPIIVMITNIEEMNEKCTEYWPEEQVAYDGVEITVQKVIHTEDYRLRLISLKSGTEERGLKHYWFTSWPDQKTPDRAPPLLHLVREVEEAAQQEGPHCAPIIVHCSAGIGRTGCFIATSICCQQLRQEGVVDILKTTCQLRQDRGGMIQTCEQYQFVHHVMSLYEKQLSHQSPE

HSP60/HSP10 = HSP60/HSP10 (Homo sapiens, UniProt P10809); experiment: Inhibition of human HSP60 expressed in Escherichia coli Rosetta 2(DE3)/human HSP10 expressed in Escherichia coli Rosetta 2(DE3) pLysS cells assessed as reduction in HSP60/HSP10-mediated denatured pig heart mitochondrial MDH refolding by measuring MDH enzyme activity using sodium mesoxalate as substrate after 40 to 60 mins by spectrometric analysis
HSP60/HSP10, sequence (P10809 whole entry): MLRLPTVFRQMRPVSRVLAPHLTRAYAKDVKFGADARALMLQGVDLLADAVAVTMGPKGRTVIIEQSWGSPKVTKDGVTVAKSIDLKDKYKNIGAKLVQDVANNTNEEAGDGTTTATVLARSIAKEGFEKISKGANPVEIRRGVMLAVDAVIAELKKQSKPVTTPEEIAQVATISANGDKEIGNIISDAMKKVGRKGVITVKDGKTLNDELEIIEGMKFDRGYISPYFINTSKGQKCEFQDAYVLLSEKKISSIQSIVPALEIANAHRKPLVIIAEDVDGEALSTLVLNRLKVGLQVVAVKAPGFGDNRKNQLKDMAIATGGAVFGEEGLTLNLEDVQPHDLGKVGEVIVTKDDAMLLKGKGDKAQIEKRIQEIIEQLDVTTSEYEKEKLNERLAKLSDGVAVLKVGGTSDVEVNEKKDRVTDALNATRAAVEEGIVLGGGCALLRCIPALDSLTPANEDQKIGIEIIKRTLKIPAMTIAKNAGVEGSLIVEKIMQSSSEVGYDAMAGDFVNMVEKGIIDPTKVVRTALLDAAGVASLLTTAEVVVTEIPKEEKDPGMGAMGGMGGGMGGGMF
HSP60/HSP10, sequence (P61604 whole entry, further chain): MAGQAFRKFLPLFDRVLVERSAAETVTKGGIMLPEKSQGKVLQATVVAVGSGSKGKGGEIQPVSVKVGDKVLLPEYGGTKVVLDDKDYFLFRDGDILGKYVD

[5] = biological target: T4, Tyrosine-protein phosphatase non-receptor type 2 (Homo sapiens, UniProt P17706); experiment: Inhibition of human PTPN2 expressed in Escherichia coli Rosetta 2 (DE3) using pNPP as substrate after 45 mins by spectrophotometric method
T4 sequence (P17706 whole entry): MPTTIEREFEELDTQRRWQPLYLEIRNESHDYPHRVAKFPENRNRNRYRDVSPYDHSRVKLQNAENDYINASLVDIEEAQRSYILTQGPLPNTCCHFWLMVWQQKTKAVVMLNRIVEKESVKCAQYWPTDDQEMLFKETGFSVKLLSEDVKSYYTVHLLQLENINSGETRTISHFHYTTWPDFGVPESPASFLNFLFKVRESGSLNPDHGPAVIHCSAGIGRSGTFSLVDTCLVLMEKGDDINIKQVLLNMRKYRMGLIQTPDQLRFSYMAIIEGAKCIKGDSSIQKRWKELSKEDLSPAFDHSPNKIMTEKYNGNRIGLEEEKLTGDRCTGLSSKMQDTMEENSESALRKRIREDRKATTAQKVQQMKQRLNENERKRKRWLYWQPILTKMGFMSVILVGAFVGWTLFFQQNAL

[6] = Selectivity ratio of IC50 for inhibition of human HSP60 expressed in Escherichia coli Rosetta 2(DE3)/human HSP10 expressed in Rosetta 2(DE3) pLysS cells to IC50 for inhibition of Escherichia coli GroEL expressed in Escherichia coli DH5alpha/Escherichia coli GroES expressed in Escherichia coli BL21 (DE3)
How it was run: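 Ratio of IC50s from two analogous chaperonin-mediated refolding assays: human HSP60/10 and E. coli GroEL/ES each refold denatured malate dehydrogenase (dMDH). Refolding is followed through the recovered MDH enzymatic activity in a coupled read-out. IC50s come from dose-response testing. GroEL subunits are at 700 nM in the GroEL/ES assay.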

[7] = Selectivity index, ratio of IC50 for human PTPN1 to IC50 for Mycobacterium tuberculosis PtpB
E. coli GroEL/ES [8] = biological target: T5, E. coli GroEL/ES (Escherichia coli, UniProt P0A6F5); experiment: Inhibition of Escherichia coli GroEL expressed in Escherichia coliDH5alpha/Escherichia coli GroES expressed in Escherichia coli BL21 (DE3) assessed as reduction in GroEL/GroES-mediated denatured pig heart mitochondrial MDH refolding by measuring MDH enzyme activity using sodium mesoxalate as substrate after 20 to 40 mins by spectrometric analysis
T5 sequence (P0A6F5 whole entry, looked up): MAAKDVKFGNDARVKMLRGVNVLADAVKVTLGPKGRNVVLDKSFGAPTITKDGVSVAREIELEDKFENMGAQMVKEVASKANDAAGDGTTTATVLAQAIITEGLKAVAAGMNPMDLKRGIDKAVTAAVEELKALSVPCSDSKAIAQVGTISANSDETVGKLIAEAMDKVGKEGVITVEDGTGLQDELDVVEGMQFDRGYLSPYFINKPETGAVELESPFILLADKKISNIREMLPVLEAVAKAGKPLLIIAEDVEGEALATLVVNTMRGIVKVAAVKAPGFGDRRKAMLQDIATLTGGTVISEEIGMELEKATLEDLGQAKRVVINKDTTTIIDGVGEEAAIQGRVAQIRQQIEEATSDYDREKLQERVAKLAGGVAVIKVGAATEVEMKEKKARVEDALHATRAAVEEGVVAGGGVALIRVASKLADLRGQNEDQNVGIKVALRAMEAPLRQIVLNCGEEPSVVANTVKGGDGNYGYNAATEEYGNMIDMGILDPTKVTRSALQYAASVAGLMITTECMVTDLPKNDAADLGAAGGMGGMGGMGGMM

[9] = tested on: Mycobacterium tuberculosis; experiment: Antitubercular activity against Mycobacterium tuberculosis H37Rv after 5 days; assay type: functional, organism-based; settings: 120 h
[10] = Cytotoxicity against human HEK293 cells assessed as reduction in cell viability after 48 hrs by Alamar blue assay; assay type: cell-based
How it was run: (§1)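 Alamar Blue viability read-out. Human liver (THLE-3) and kidney (HEK 293) cells incubated with compound for 48 h. Tested in dose-response to derive CC50.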

E. coli GroEL/ES [11] = biological target: T5, E. coli GroEL/ES; experiment: Inhibition of Escherichia coli GroEL expressed in Escherichia coli DH5alpha/Escherichia coli GroES expressed in Escherichia coli BL21 (DE3) assessed as reduction in GroEL/GroES-mediated denatured rhodanese refolding by measuring rhodanese enzyme activity after 45 mins by Fe(SCN)3 dye based spectrometric analysis
[12] = Inhibition of refolded rhodanese (unknown origin) preincubated with Escherichia coli GroEL/GroES for 60 mins by measuring rhodanese enzyme activity followed by compound addition by Fe(SCN)3 dye based spectrometric analysis; parameters: species or system Homo sapiens
[13] = biological target: T6, Malate dehydrogenase, mitochondrial (Sus scrofa, UniProt P00346); experiment: Inhibition of refolded pig heart mitochondrial MDH preincubated with Escherichia coli GroEL/GroES for 45 mins using sodium mesoxalate as substrate followed by compound addition and measured after 20 to 30 mins by spectrometric analysis
T6 sequence (P00346 whole entry): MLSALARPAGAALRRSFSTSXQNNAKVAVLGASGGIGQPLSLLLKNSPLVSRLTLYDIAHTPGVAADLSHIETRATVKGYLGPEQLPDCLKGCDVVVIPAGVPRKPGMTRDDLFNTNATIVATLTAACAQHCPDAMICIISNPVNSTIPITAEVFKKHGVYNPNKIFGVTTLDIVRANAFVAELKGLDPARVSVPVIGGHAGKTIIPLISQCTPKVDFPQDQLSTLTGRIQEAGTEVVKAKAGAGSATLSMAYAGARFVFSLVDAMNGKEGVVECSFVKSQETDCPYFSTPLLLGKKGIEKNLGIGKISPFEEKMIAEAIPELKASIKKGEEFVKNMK

[14] = Cytotoxicity against human THLE3 cells assessed as reduction in cell viability after 48 hrs by Alamar blue assay; assay type: cell-based; how it was run: as §1

Compound | inhibition at 200 µM [1] [%] | IC50 [2] [µM] | IC50 [3] [µM] | IC50 [4] [µM] | IC50 (HSP60/HSP10) [µM] | IC50 [5] [µM] | Ratio IC50 [6] | Ratio IC50 [7] | IC50 (E. coli GroEL/ES [8]) [µM] | EC50 [9] [µM] | CC50 at 48 h [10] [µM] | IC50 (E. coli GroEL/ES [11]) [µM] | IC50 [12] [µM] | IC50 [13] [µM] | CC50 at 48 h [14] [µM]
O=S(=O)(Nc1ccc(-c2nc3cc(NS(=O)(=O)c4cccs4)ccc3o2)cc1)c1cccs1 | 59 | 12 | 31 | 33 | 40 | 41 | 7.3 | 2.6 | 5.5 | 34 |  |  |  |  | 
N#Cc1ccc(S(=O)(=O)Nc2ccc(-c3nc4cc(NS(=O)(=O)c5ccc(C#N)cc5)ccc4o3)cc2)cc1 | 95 | 12 | 37 | 27 | 49 | 35 | 1.4 | 2.3 | 35 | 43 |  |  |  |  | 
O=S(=O)(Nc1ccc2oc(-c3ccc(NS(=O)(=O)c4cccc5nonc45)cc3)nc2c1)c1ccc(Cl)s1 | 46 | 5.9 | 15 | 24 | 13 | 28 | 1.4 | 2.5 | 9.3 | 58 |  |  |  |  | 
O=S(=O)(Nc1ccc2oc(-c3ccc(NS(=O)(=O)c4ccc(Cl)s4)cc3)nc2c1)c1ccccc1 | 72 | 8.8 | 14 | 24 | 9 | 28 | 1.6 | 1.6 | 5.6 | 40 |  |  |  |  | 
O=S(=O)(Nc1ccc(-c2nc3cc(NS(=O)(=O)c4ccc(O)cc4)ccc3o2)cc1)c1ccc(O)cc1 | 66 | 12 | 27 | 35 | 14 | 75 | 61 | 2.3 | 0.23 | 94 |  |  |  |  | 
O=S(=O)(Nc1ccc(-c2nc3cc(NS(=O)(=O)c4ccc(F)cc4)ccc3o2)cc1)c1ccc(F)cc1 | 48 | 18 | 27 | 23 | 67 | 28 | 20 | 1.3 | 3.3 | 66 |  |  |  |  | 
O=S(=O)(Nc1ccc(-c2nc3ccccc3o2)cc1)c1ccccc1 | 71 | 80 | 65 | 51 | > 100 | 66 |  |  | 94 | 179 | > 100 | 217 | > 100 | > 63 | 96
O=S(=O)(Nc1ccc(-c2nc3ccccc3o2)cc1)c1cccs1 | 68 | 48 | > 100 | 93 | 63 | > 100 |  |  | > 100 | > 200 | > 100 | 239 | > 100 | > 63 | 98
NCc1ccc(S(=O)(=O)Nc2ccc(-c3nc4cc(NS(=O)(=O)c5ccc(Cl)s5)ccc4o3)cc2)cc1 | 94 | 9.1 | 56 | 75 | 48 | 91 | 37 | 6.2 |  | 26 |  |  |  |  | 
